“And” between values parts separate entries of the source, which are not always exact repeats. Equal values may be shown once.
Assays:
Rattus norvegicus [1] = assay: Natriuretic activity in rats at 9 mg/kg of dosage; mequiv of Na; format: functional
Summary of the method: (§1)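 Rats housed three per metabolism cage received placebo vehicle or compound as a suspension in a final volume of 5.0 mL orally, with placebo groups run concurrently. Urine was collected over 0–5 h and analysed for Na+, K+ and Cl− by standard methods. Values are mequiv per cage, given as geometric means of three cages per dose level.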

Rattus norvegicus [2] = assay: Natriuretic activity in rats at 3 mg/kg of dosage; mequiv of Na; format: functional; summary of the method: as §1
Rattus norvegicus [3] = assay: Natriuretic activity in rats at 27 mg/kg of dosage; mequiv of Na; format: functional; summary of the method: as §1
Rattus norvegicus [4] = assay: Natriuretic activity in rats at 81 mg/kg of dosage; mequiv of Na; format: functional; summary of the method: as §1
Pan troglodytes [5] = assay: Compound was tested for natriuretic activity in chimpanzee at 5 mg/kg dose activity is measured as microequivalent of Na+/minute; muequiv of Na+/min; format: functional
Summary of the method: (§2)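 Inulin iv gave GFR; urate and inulin clearances and Na+, K+, Cl- excretion were measured by AutoAnalyzer. Controls were three 20-min periods; compound was given orally in aqueous solution via nasal catheter. Response was the mean of eight 15-20 min periods, reported as treatment minus control from single experiments.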

Canis familiaris [6] = assay: Compound was tested for diuretic activity in dogs at 5 mg/kg dose after intravenous administration measured as microequivalent of Na+/minute; 46/767 (Control/Drug treated); format: functional, Canis lupus familiaris, Urine
[7] = Compound was tested for natriuretic activity in chimpanzee at 5 mg/kg dose activity is measured as ratio of clearance of urate / […]; Curate/Cinulin; format: functional; summary of the method: as §2
Canis familiaris [8] = assay: Diuretic activity in dogs following 5 mg/kg oral administration.
Canis familiaris [9] = assay: Compound was tested for diuretic activity in dogs at 5 mg/kg dose after intravenous administration measured as microequivalent of Cl-/minute; 43/54 (Control/Drug treated); format: functional, Canis lupus familiaris, Urine
Summary of the method: (§3)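 Intravenous dog clearance study. A priming iv injection of 1.5 mL/kg isoosmotic pH 7.4 phosphate buffer (20 mg PO4/kg) was given first. This was followed by infusion of 3 mL/min pH 7.4 buffer containing 4% mannitol (6.9 mg PO4/min) throughout the experiment. Urinary Na+, K+ and Cl- were measured by standard methods. Each value is the mean of the two highest consecutive 15-min collections.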

Canis familiaris [10] = assay: Compound was tested for diuretic activity in dogs at 5 mg/kg dose after oral administration measured as microequivalent of K+/minute; format: functional, Canis lupus familiaris, Urine
Summary of the method: (§4)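 Oral dog test: water loading (250 mL po, then 500 mL 1 h later). One hour later bladders were emptied by catheter and compound or placebo given in gelatin capsules. Dogs were kept in metabolism cages. Voided urine plus catheterized bladder urine was pooled at 5 h, and Na+, K+ and Cl- were measured by standard methods. Geometric means are reported.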

Canis familiaris [11] = assay: Compound was tested for diuretic activity in dogs at 5 mg/kg dose after oral administration measured as microequivalent of Cl-/minute; format: functional, Canis lupus familiaris, Urine; summary of the method: as §4
Canis familiaris [12] = assay: Compound was tested for diuretic activity in dogs at 5 mg/kg dose after intravenous administration measured as microequivalent of Na+/minute; 11/118 (Control/Drug treated); format: functional, Canis lupus familiaris, Urine
Canis familiaris [13] = assay: Compound was tested for diuretic activity in dogs at 5 mg/kg dose after oral administration measured as microequivalent of Na+/minute; format: functional, Canis lupus familiaris, Urine; summary of the method: as §4
Canis familiaris [14] = assay: Compound was tested for diuretic activity in dogs at 5 mg/kg dose after intravenous administration measured as microequivalent of K+/minute; 6/35 (Control/Drug treated); format: functional, Canis lupus familiaris, Urine; summary of the method: as §3
Canis familiaris [15] = assay: Compound was tested for diuretic activity in dogs at 5 mg/kg dose after intravenous administration measured as microequivalent of K+/minute (Control/Drug treated); format: functional, Canis lupus familiaris, Urine; conditions: in the assay text read “oral” for “intravenous”
Canis familiaris [16] = assay: Compound was tested for diuretic activity in dogs at 5 mg/kg dose after oral administration measured as microequivalent of Na+/minute
Canis familiaris [17] = assay: Compound was tested for diuretic activity in dogs at 5 mg/kg dose after intravenous administration measured as microequivalent of Cl-/minute (Control/Drug treated); format: functional, Canis lupus familiaris, Urine; conditions: in the assay text read “oral” for “intravenous”
Canis familiaris [18] = assay: Compound was tested for diuretic activity in dogs at 5 mg/kg dose after intravenous administration measured as microequivalent of Na+/minute; 3/84 (Control/Drug treated); format: functional, Canis lupus familiaris, Urine
Canis familiaris [19] = assay: Compound was tested for diuretic activity in dogs at 5 mg/kg dose after intravenous administration, activity is expressed as urine volume; 0.4/2; format: functional, Canis lupus familiaris
Canis familiaris [20] = assay: Compound was tested for diuretic activity in dogs at 5 mg/kg dose after intravenous administration measured as microequivalent of Cl-/minute; 7/1385 (Control/Drug treated); format: functional, Canis lupus familiaris, Urine; summary of the method: as §3
[21] = Activity is measured as ratio of clearance of urate / […] at 0.0312 mg/kg; Curate/Cinulin; format: functional
Summary of the method: (§5)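 Inulin iv gave GFR, and urate clearance was measured by AutoAnalyzer. Controls came from three 20-min periods. Aqueous compound was given orally by nasal catheter, and the response was averaged over eight 15-20 min periods. Values are treatment minus control from single experiments.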

Pan troglodytes [22] = assay: Compound was tested for natriuretic activity in chimpanzee measured as microequivalent of Na+/minute at 1.0 mg/kg dose; mequiv of Na; format: functional; summary of the method: as §2
Pan troglodytes [23] = organism: Pan troglodytes; assay: Compound was tested for natriuretic activity in chimpanzee measured as microequivalent of Na+/minute at […]; mequiv of Na; format: functional; summary of the method: as §2
[24] = Activity is measured as ratio of clearance of urate / […] at 0 mg/kg; Curate/Cinulin; format: functional; summary of the method: as §5
[25] = Activity is measured as ratio of clearance of urate / […] at 10 mg/kg; Curate/Cinulin; format: functional; summary of the method: as §5
Pan troglodytes [26] = assay: Compound was tested for natriuretic activity in chimpanzee measured as microequivalent of Na+/minute at 0 mg/kg; mequiv of Na; format: functional; summary of the method: as §2
Pan troglodytes [27] = assay: Compound was tested for natriuretic activity in chimpanzee measured as microequivalent of Na+/minute at 0.0312 mg/kg; mequiv of Na; format: functional; summary of the method: as §2
Pan troglodytes [28] = assay: Compound was tested for natriuretic activity in chimpanzee measured as microequivalent of Na+/minute at 1 mg/kg; mequiv of Na; format: functional; summary of the method: as §2
Pan troglodytes [29] = assay: Compound was tested for natriuretic activity in chimpanzee measured as microequivalent of Na+/minute at 10 mg/kg; mequiv of Na; format: functional; summary of the method: as §2
[30] = Activity is measured as ratio of clearance of urate / […] at 1.0 mg/kg dose; Curate/Cinulin; format: functional; summary of the method: as §5
Canis familiaris [31] = assay: Compound was tested for diuretic activity in dogs at 5 mg/kg dose after intravenous administration measured as microequivalent of K+/minute; 4/19 (Control/Drug treated); format: functional, Canis lupus familiaris, Urine; summary of the method: as §3

Row | Structure (SMILES) | Oral activity (Rattus norvegicus [1]) | Oral activity (Rattus norvegicus [2]) | Oral activity (Rattus norvegicus [3]) | Oral activity (Rattus norvegicus [4]) | Oral activity (Pan troglodytes [5]) | Ratio [7] | Urine volume (Canis familiaris [8]) | Oral activity (Canis familiaris [10]) | Oral activity (Canis familiaris [11]) | Oral activity (Canis familiaris [13]) | also measured
1 | O=C(c1cnsn1)c1cc2c(c(Cl)c1Cl)OC(C(=O)O)C2 (stereo unspecified) | 82 | 38 | 230 | 284 | 88 | 0.096 | – | – | – | – | Na+ excretion (Canis familiaris [6]): 767 µequiv/min
2 | O=C(c1ccco1)c1cc2c(c(Cl)c1Cl)OC(C(=O)O)C2 (stereo unspecified) | 150 | 69 | 218 | 322 | – | – | – | – | – | – | –
3 | O=C(c1cccs1)c1cc2c(c(Cl)c1Cl)O[C@@H](C(=O)O)C2 [listing 1 of 2 here] | 38 | 48 | 41 | 29 | 95 | 0.454 | 233 mL | 2.5 | 4.3 | 4.8 | Cl- excretion (Canis familiaris [9]): 54 µequiv/min; Na+ excretion (Canis familiaris [12]): 118 µequiv/min; K+ excretion (Canis familiaris [14]): 35 µequiv/min
4 | NC(=O)C1Cc2cc(C(=O)c3cccs3)c(Cl)c(Cl)c2O1 (stereo unspecified) | 9 | 7 | 11 | 25 | – | – | 229 mL | 1.7 | 3 | 2.1 | Oral activity (Canis familiaris [15]): 1.7; Oral activity (Canis familiaris [16]): 2.1; Oral activity (Canis familiaris [17]): 3
5 | CC(=O)c1cc2c(c(Cl)c1Cl)OC(C(=O)O)C2 (stereo unspecified) | 26 | 13 | 76 | 161 | – | – | – | – | – | – | Oral activity (Canis familiaris [18]): 3; Urine volume (Canis familiaris [19]): 0.4 mL/min
6 | O=C(c1cccs1)c1cc2c(c(Cl)c1Cl)O[C@H](C(=O)O)C2 | 251 | 177 | 283 | 339 | 1451 | 0.132 | 501 mL | 8.3 | 53.7 | 46 | Cl- excretion (Canis familiaris [20]): 1380 µequiv/min
7 | O=C(c1cccs1)c1cc2c(c(Cl)c1Cl)O[C@@H](C(=O)O)C2 [listing 2 of 2 here] | – | – | – | – | – | – | – | – | – | – | Ratio [21]: 0.01; Oral activity (Pan troglodytes [22]): 540; Oral activity (Pan troglodytes [23]): 492; Ratio [24]: 0.013; Ratio [25]: 0.376 and 0.358; Oral activity (Pan troglodytes [26]): 26; Oral activity (Pan troglodytes [27]): 256; Oral activity (Pan troglodytes [28]): 711 and 637; Oral activity (Pan troglodytes [29]): 622 and 482; Ratio [30]: -0.019
8 | O=C(c1cccs1)c1cc2c(c(Cl)c1Cl)OC(CO)C2 (stereo unspecified) | 45 | 16 | 68 | 72 | – | – | – | – | – | – | –
9 | O=C(c1ccccc1)c1cc2c(c(Cl)c1Cl)OC(C(=O)O)C2 (stereo unspecified) | 85 | 59 | 117 | 119 | – | – | – | – | – | – | K+ excretion (Canis familiaris [31]): 19 µequiv/min

— ChEMBL document CHEMBL1121663, “(Acylaryloxy)acetic acid diuretics. 3. 2,3-Dihydro-5-acyl-2-benzofurancarboxylic acids, a new class of uricosuric diuretics” (1981)
